Measurements as given in ChEMBL document CHEMBL1148476, “3-(4-Aroyl-1-methyl-1H-2-pyrrolyl)-N-hydroxy-2-propenamides as a new class of synthetic histone deacetylase inhibitors. 2. Effect of pyrrole-C2 and/or -C4 substitutions on biological activity” (J Med Chem, 2004).
Active and inactive are the calls of the source. The calls are words filed in the database; no cut-off is given here. Non-standard residues stand in square brackets, D forms with d. Residues, ends and D or L forms follow the SMILES beside them. ξ: configuration not given here. Aoe(9ξ) = N[C@@H](CCCCCC(=O)C1CO1)C(=O)O; dPip = O=C(O)[C@H]1CCCCN1

Experiments:
[1] = target: T1, Histone deacetylase HD2 (Zea mays) (UniProt Q94F81); assay: Ability to inhibit maize histone deacetylase enzyme in vitro using [3H]acetate-prelabeled chicken reticulocyte histones at 28.2 uM
T1 sequence (whole entry): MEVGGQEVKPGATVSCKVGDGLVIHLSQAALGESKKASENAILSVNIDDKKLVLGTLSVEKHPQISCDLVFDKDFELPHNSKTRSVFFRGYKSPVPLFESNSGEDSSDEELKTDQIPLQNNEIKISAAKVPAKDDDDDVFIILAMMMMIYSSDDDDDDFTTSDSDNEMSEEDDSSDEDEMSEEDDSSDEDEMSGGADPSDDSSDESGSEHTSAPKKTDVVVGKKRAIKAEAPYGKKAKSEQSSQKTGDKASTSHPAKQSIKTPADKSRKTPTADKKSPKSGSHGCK
How it was run: (§1)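 Maize HD2, purified by anion exchange, heparin/histone affinity and size exclusion chromatography, incubated 30 min at 30 °C with [3H]acetate-prelabeled chicken reticulocyte core histones (1 mg/mL). Stopped with HCl/acetate and extracted into ethyl acetate. Released [3H]acetic acid in the upper phase was counted by liquid scintillation. Compounds started at 40 µM and active ones were diluted further. Blank solvents served as negative controls. IC50 values are from triple determinations.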

Histone deacetylase HD2 [2] = target: T2, Histone deacetylase HD2 (Zea mays, UniProt Q94F81); assay: (§2) Inhibitory concentration against histone deacetylase HD2 enzyme.; how it was run: as §1
T2 sequence (Q94F81 whole entry): T1 sequence (whole entry)

Histone deacetylase HD2 [3] = target: T2, Histone deacetylase HD2; assay: Concentration required for inhibition of histone deacetylase HD2 in vitro.
[4] = target: T1, Histone deacetylase HD2 (Zea mays); assay: as §2; how it was run: as §1
[5] = target: T1, Histone deacetylase HD2 (Zea mays); assay: Ability to inhibit maize histone deacetylase enzyme in vitro using [3H]acetate-prelabeled chicken reticulocyte histones at 25.8 uM; how it was run: as §1
[6] = target: T1, Histone deacetylase HD2 (Zea mays); assay: Ability to inhibit maize histone deacetylase enzyme in vitro using [3H]acetate-prelabeled chicken reticulocyte histones at 30 uM; NI = No inhibition; how it was run: as §1
[7] = target: T1, Histone deacetylase HD2 (Zea mays); settings: 24.6 uM
[8] = target: T1, Histone deacetylase HD2 (Zea mays); assay: Ability to inhibit maize histone deacetylase enzyme in vitro using [3H]acetate-prelabeled chicken reticulocyte histones at 30 uM; No inhibition; how it was run: as §1
[9] = target: T1, Histone deacetylase HD2 (Zea mays); assay: Ability to inhibit maize histone deacetylase enzyme in vitro using [3H]acetate-prelabeled chicken reticulocyte histones at 24.8 uM; how it was run: as §1
[10] = target: T1, Histone deacetylase HD2 (Zea mays); assay: Ability to inhibit maize histone deacetylase enzyme in vitro using [3H]acetate-prelabeled chicken reticulocyte histones at 22.6 uM; how it was run: as §1
[11] = target: T1, Histone deacetylase HD2 (Zea mays); assay: Ability to inhibit maize histone deacetylase enzyme in vitro using [3H]acetate-prelabeled chicken reticulocyte histones at 21.7 uM; how it was run: as §1
[12] = target: T1, Histone deacetylase HD2 (Zea mays); assay: Ability to inhibit maize histone deacetylase enzyme in vitro using [3H]acetate-prelabeled chicken reticulocyte histones at 23.3 uM; how it was run: as §1
[13] = target: T1, Histone deacetylase HD2 (Zea mays); assay: Ability to inhibit maize histone deacetylase enzyme in vitro using [3H]acetate-prelabeled chicken reticulocyte histones at 28 uM; how it was run: as §1
[14] = target: T1, Histone deacetylase HD2 (Zea mays); assay: Ability to inhibit maize histone deacetylase enzyme in vitro using [3H]acetate-prelabeled chicken reticulocyte histones at 29.8 uM; how it was run: as §1
[15] = target: T1, Histone deacetylase HD2 (Zea mays); assay: Ability to inhibit maize histone deacetylase enzyme in vitro using [3H]acetate-prelabeled chicken reticulocyte histones at 20.8 uM; how it was run: as §1
[16] = target: T1, Histone deacetylase HD2 (Zea mays); assay: Ability to inhibit maize histone deacetylase enzyme in vitro using [3H]acetate-prelabeled chicken reticulocyte histones at 24 uM
How it was run: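 Maize HD2 purified by anion exchange, heparin/histone affinity and size exclusion chromatography. Enzyme incubated 30 min at 30 °C with [3H]acetate-prelabeled chicken reticulocyte core histones (1 mg/mL stock). Reaction stopped with HCl/acetate plus ethyl acetate, then centrifuged. Released [3H]acetic acid in the upper phase counted by liquid scintillation. Blank solvent served as negative control. Triple determinations.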

[17] = target: T1, Histone deacetylase HD2 (Zea mays); assay: Ability to inhibit maize histone deacetylase enzyme in vitro using [3H]acetate-prelabeled chicken reticulocyte histones at 27 uM; how it was run: as §1
[18] = target: T1, Histone deacetylase HD2 (Zea mays); assay: Ability to inhibit maize histone deacetylase enzyme in vitro using [3H]acetate-prelabeled chicken reticulocyte histones at 29 uM
How it was run: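 Maize HD2 purified by anion exchange, heparin/histone affinity and size exclusion chromatography. Enzyme incubated 30 min at 30 °C with [3H]acetate-prelabeled chicken reticulocyte core histones (1 mg/mL). Stopped with HCl/acetate, then extracted into ethyl acetate; released [3H]acetic acid in the upper phase counted by liquid scintillation. Triple determinations; blank solvent as negative control.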

[19] = target: T1, Histone deacetylase HD2 (Zea mays); assay: Ability to inhibit maize histone deacetylase enzyme in vitro using [3H]acetate-prelabeled chicken reticulocyte histones at 26 uM; how it was run: as §1
[20] = target: T1, Histone deacetylase HD2 (Zea mays); settings: 25 uM
[21] = target: T1, Histone deacetylase HD2 (Zea mays); assay: Ability to inhibit maize histone deacetylase enzyme in vitro using [3H]acetate-prelabeled chicken reticulocyte histones at 21.3 uM; how it was run: as §1
[22] = target: T1, Histone deacetylase HD2 (Zea mays); assay: Ability to inhibit maize histone deacetylase enzyme in vitro using [3H]acetate-prelabeled chicken reticulocyte histones at 23.9 uM; how it was run: as §1
[23] = target: T1, Histone deacetylase HD2 (Zea mays); settings: 22.4 uM
[24] = target: T1, Histone deacetylase HD2 (Zea mays); assay: Ability to inhibit maize histone deacetylase enzyme in vitro using [3H]acetate-prelabeled chicken reticulocyte histones at 25.7 uM; how it was run: as §1

Compound	IC50 (Histone deacetylase HD2 [2]) [nM]	IC50 (Histone deacetylase HD2 [3]) [nM]	other results
Cn1cc(C(=O)Cc2ccccc2)cc1CC(=O)NO	10700	10800	inhibition [1]: 62.8%
CC/C(=C\c1cc(C(=O)c2ccccc2)cn1C)C(=O)NO			Log IC50 [4]: inactive; inhibition [5]: 37%
Cn1cc(C(=O)c2ccccc2)cc1C=C(C(=O)O)C(=O)O			inhibition [6]: inactive; Log IC50 [4]: inactive
Cn1cc(C(=O)CCCc2ccccc2)cc1/C=C/C(=O)NO	129	130	inhibition [7]: 94%
CC/C(=C\c1cc(C(=O)Cc2ccccc2)cn1C)C(=O)NO			Log IC50 [4]: inactive; inhibition [8]: inactive
Cn1cc(C(=O)Cc2ccccc2)cc1C=C(C(=O)O)C(=O)O			Log IC50 [4]: inactive; inhibition [8]: inactive
Cn1cc(C(=O)C2CC2c2ccccc2)cc1/C=C/C(=O)NO (stereo unspecified)	309	310	inhibition [9]: 97.6%
CCCC(CCC)C(=O)O [VALPROATE SODIUM]		128000	
Cn1cc(C(=O)CCCCCc2ccccc2)cc1/C=C/C(=O)NO	70.8	71	inhibition [10]: 97.2%
Cn1cc(C(=O)CCCCCCc2ccccc2)cc1/C=C/C(=O)NO	263	266	inhibition [11]: 95%
Cn1cc(C(=O)c2ccccc2)cc1C=C(C(=O)NO)C(=O)NO	66100	66000	inhibition [12]: 22.7%
Cn1cc(C(=O)c2ccccc2)cc1/C=C/C=C/C(=O)NO	776	770	inhibition [13]: 94%
Cn1c(CC(=O)NO)ccc1C(=O)c1ccccc1	20400	20500	inhibition [14]: 61.3%
Cn1cc(C(=O)CCCCCCCc2ccccc2)cc1/C=C/C(=O)NO	209	209	inhibition [15]: 96%
Cn1c(CC(=O)NO)ccc1C(=O)Cc1ccccc1	17000	17100	inhibition [1]: 64.2%
Cn1cc(C(=O)CCCCc2ccccc2)cc1/C=C/C(=O)NO	110	110	inhibition [12]: 94%

Compound	IC50 (Histone deacetylase HD2 [2]) [nM]	IC50 (Histone deacetylase HD2 [3]) [nM]	other results
Cn1cc(C(=O)c2ccc3ccccc3c2)cc1/C=C/C(=O)NO	115	115	inhibition [16]: 93.8%
Cn1cc(C(=O)c2ccccc2)cc1CC(=O)NO	34700	34700	
Cn1cc(C(=O)Cc2ccccc2)cc1CCC(=O)NO	1200	1200	inhibition [17]: 96%
Cn1cc(C(=O)Cc2ccccc2)cc1/C=C/C=C/C(=O)NO	1480	1480	inhibition [9]: 89.8%
O=C(CCCCC[C@@H]1NC(=O)[C@H]2CCCCN2C(=O)[C@H](Cc2ccccc2)NC(=O)[C@H](Cc2ccccc2)NC1=O)C1CO1 (stereo partly specified) [TRAPOXIN A] (cyclo(FF[dPip][Aoe(9ξ)]))		10	
Cn1cc(C(=O)Cc2ccccc2)cc1/C=C/C(=O)NO	100	100	inhibition [18]: 96%
C/C(=C\c1cc(C(=O)Cc2ccccc2)cn1C)C(=O)NO	1410	1400	inhibition [19]: 95%
C/C(=C\c1cc(C(=O)/C=C/c2ccccc2)cn1C)C(=O)NO	1290	1300	inhibition [20]: 96%
CC/C(=C\c1cc(C(=O)/C=C/c2ccccc2)cn1C)C(=O)NO			Log IC50 [4]: inactive; inhibition [8]: inactive
Cn1cc(C(=O)/C=C/c2ccccc2)cc1/C=C/C(=O)NO	1000	1000	inhibition [13]: 95%
Cn1cc(C(=O)C2(c3ccccc3)CC2)cc1/C=C/C(=O)NO	100	101	inhibition [21]: 94.2%
C/C(=C\c1cc(C(=O)c2ccccc2)cn1C)C(=O)NO	2690	2700	inhibition [17]: 83%
Cn1cc(C(=O)/C=C/c2ccccc2)cc1/C=C/C=C/C(=O)NO	10000	9900	inhibition [22]: 66%
Cn1cc(C(=O)Cc2ccccc2)cc1C=C(C(=O)NO)C(=O)NO	200	200	inhibition [23]: 91%
Cn1cc(C(=O)c2cccc3ccccc23)cc1/C=C/C(=O)NO	145	144	inhibition [16]: 93.6%
Cn1cc(C(=O)CCc2ccccc2)cc1/C=C/C(=O)NO	42.7	43	inhibition [24]: 98%
